# Results collected from several papers.
# Protocols differ between the studies behind these lines.
# KCNA1: Potassium voltage-gated channel subfamily A member 1 (KCNA1, Homo sapiens, UniProt Q09470)
SMILES,target,test,system,conditions,quantity,value
CC[C@H](C)[C@H](NC(=O)[C@H](CCC(N)=O)NC(=O)[C@H](CCCNC(=N)N)NC(=O)[C@H](CO)NC(=O)[C@H](Cc1c[nH]cn1)NC(=O)[C@@H]1CCCN1C(=O)[C@H](C)NC(=O)[C@H](CO)NC(=O)[C@H](CC(C)C)NC(=O)CNC(=O)[C@@H]1CCCN1C(=O)[C@H](CCC(N)=O)NC(=O)[C@H](CCC(N)=O)NC(=O)[C@H](CCCNC(=N)N)NC(=O)[C@H](CO)NC(=O)CNC(=O)[C@H](CO)NC(=O)[C@H](CO)NC(=O)[C@H](CCC(=O)O)NC(=O)[C@@H]1CCCN1C(=O)[C@@H]1CCCN1C(=O)[C@@H]1CCCN1C(=O)[C@H](CO)NC(=O)[C@H](CC(C)C)NC(=O)[C@H](CO)NC(=O)[C@@H](NC(=O)CN)[C@@H](C)O)C(=O)N1CCC[C@H]1C(=O)N[C@@H](C)C(=O)N1CCC[C@H]1C(=O)N[C@@H](CCC(N)=O)C(=O)NCC(=O)N[C@@H](C)C(=O)N[C@H](C(=O)N[C@@H](CC(C)C)C(=O)N[C@H](C(=O)N[C@@H](CCC(N)=O)C(=O)N[C@@H](CCCNC(=N)N)C(=O)N[C@@H](CCC(=O)O)C(=O)N[C@@H](CCCCN)C(=O)N[C@@H](CC(=O)O)C(=O)N[C@@H](CC(C)C)C(=O)N1CCC[C@H]1C(=O)N[C@@H](CC(N)=O)C(=O)N[C@@H](Cc1ccc(O)cc1)C(=O)N[C@@H](CC(N)=O)C(=O)N[C@@H](Cc1c[nH]c2ccccc12)C(=O)N[C@@H](CC(N)=O)C(=O)N[C@@H](CO)C(=O)N[C@@H](Cc1ccccc1)C(=O)NCC(=O)N[C@@H](CC(C)C)C(=O)N[C@@H](CCCNC(=N)N)C(=O)N[C@@H](Cc1ccccc1)C(N)=O)C(C)C)C(C)C,"KiSS-1 receptor (KISS1R, Homo sapiens, UniProt Q969F8, Y302A)","inositol phosphate, agonist",HEK293,,Emax,94.9%
Cn1c(=O)c2[nH]cnc2n(C)c1=O,KCNA1,"ion current, inhibitor, patch clamp",,3 µM,inhibition,1.92%
Cc1cc([C@@H](C)Nc2ccccc2C(=O)O)c2nc(N3CCC(F)(F)CC3)c(C#N)c(=O)n2c1,"RAF proto-oncogene serine/threonine-protein kinase (RAF1, Homo sapiens, UniProt P04049)","binding, competition with immobilised ligand",,10 µM,remaining binding,90%
CNc1ncc2c(/C=C/C(=O)N3CCC(OC)CC3)nn(Cc3cccc(C(F)(F)F)c3)c2n1,"Serine/threonine-protein kinase 38-like (STK38L, Homo sapiens, UniProt Q9Y2H1)","enzyme activity, inhibitor, radiometric",,1 µM,remaining activity,90%
O=C(O)CNc1cccc(CN(Cc2ccc(-n3cccn3)cc2)S(=O)(=O)c2cccnc2)n1,"Prostaglandin E2 receptor EP2 subtype (PTGER2, Homo sapiens, UniProt P43116)","ligand displacement, radioligand",,10 µM,inhibition,95%
CC(C)NCC(O)COc1cccc2ccccc12 (stereo not shown),KCNA1,"ion current, inhibitor, patch clamp",,10 µM,inhibition,20.2%
COc1ccc(S(=O)(=O)N(CC(=O)NO)CC(C)C)cc1,"Collagenase 3 (MMP13, Homo sapiens, UniProt P45452)","enzyme activity, inhibitor",,0.5 µM,inhibition,51.2%
C=CC(=O)N1CCC(COCC(=O)N2CCN(c3nc(-c4cnc(N)nc4C(F)F)nc(N4CCOC[C@@H]4C)n3)CC2)CC1,"Dual specificity protein kinase CLK2 (CLK2, Homo sapiens, UniProt P49760)","binding, competition with immobilised ligand",,1 µM,remaining binding,79%
CNCCCC12CCC(c3ccccc31)c1ccccc12,KCNA1,"ion current, inhibitor, patch clamp",,30 µM,inhibition,50.2%
COc1cc(-c2cncc3c2CN(C)Cc2cc(N4CCNCC4)ccc2-3)cc(OC)c1OC,"Insulin receptor (INSR, Homo sapiens, UniProt P06213)","enzyme activity, inhibitor",,1 µM,remaining activity,107%
